Paper PMC5559291 (Journal of the American Chemical Society, 2015)
Like-named read-outs stand apart in the source and are kept apart here.

Tests used:
[1] = assay type: physicochemical
[2] = typical values; cited from earlier work
[3] = ref 7c, 7d, cited from earlier work
[4] = Size exclusion chromatography; assay type: physicochemical; conditions: protofibril sample; SEC deemed unreliable by the authors
Procedure, shortened: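 Superose 6 10/300 GL column (Vc = 24 ml); 50 μl Aβ40 sample injected and eluted at 0.5 ml/min. The column was equilibrated in either 10 mM sodium phosphate (pH 7.4) or 20 mM NaOH, with or without 150 mM NaCl. Apparent molecular weight was read from elution volume.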

[5] = Persistence of Aβ40 protofibrils in quiescent solution; assay type: physicochemical
[6] = assay type: physicochemical; conditions: from sedimentation velocity on diluted samples
Procedure, shortened: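 Diluted neutral-pH and protofibril Aβ40 samples were loaded into 12 mm path-length cells, equilibrated 2 h at 20.0° C, and spun at 20,000-50,000 rpm. Detection used absorbance at 280 nm and Rayleigh interference. Data were analysed as continuous c(s) distributions of Lamm equation solutions with maximum-entropy regularization, and sedimentation coefficients were corrected to 20° C water.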

[7] = Sedimentation velocity; assay type: physicochemical
[8] = 37° C; cited from earlier work
[9] = protofibril sample, 2.0 mM Aβ40

Aβ40: 40-residue amyloid-β peptide, made by FMOC solid-phase synthesis
monomeric fraction ([1]; high pH samples): > 90% | fraction of protofibrillar assemblies ([1]; protofibril samples): > 90% | quasi-equilibrium solubility of mature fibrils [2]: less than 1 μM | incubation time for evolution of spherical assemblies to mature fibrils ([3]; TEM, without sonication or agitation): more than 50 h | size of long-lived spherical assemblies ([3]; formed at 4° C, pH 7.4, 100 μM peptide): ~650 kDa | apparent molecular weight of a large fraction of material [4]: greater than 1 MDa | stability of protofibrils ([5]; quiescent solutions at pH 7.5, TEM): stable for at least several weeks | persistence of protofibrils ([5]; room temperature, without sonication or agitation of the Aβ40 solution): at least 20 days | quasi-equilibrium solubility of Aβ40 assemblies ([6]; neutral pH sample): greater than 10 μM | quasi-equilibrium solubility of Aβ40 assemblies ([6]; protofibril sample): greater than 10 μM | apparent molar mass of slowly sedimenting species ([7]; neutral pH sample, 2.0 mM Aβ40): 4.7 kDa | estimated molar masses of aggregates ([7]; neutral pH sample, 2.0 mM Aβ40): around 0.4 MDa | sedimentation coefficients of aggregates (broadly distributed around) ([7]; neutral pH sample, 2.0 mM Aβ40): around 11 S | aggregates as fraction of the loading signal ([7]; neutral pH sample, 2.0 mM Aβ40, pH 7.5): approximately 75% | sedimentation coefficient of slowly sedimenting species ([7]; neutral pH sample, 2.0 mM Aβ40, remaining material): ~0.6 S | apparent molar masses of rapidly sedimenting species [7, 9]: roughly 10 MDa | fraction of material consisting of rapidly sedimenting species [7, 9]: approximately 95%

Aβ42: 42-residue amyloid-β peptide; literature results only
time for subsequent conversion to fibrils [8]: ≤ 12 days
